High-throughput results as filed in PubChem.
Sampled rows, rich in hits. Any-hit rate of the full collection: about 1.5%.
ZTA DNA inh = ZTA (EBV) inhibition in EBNA-1 counter-screen | P03206 | ZTA-DNA binding, fluorescence polarization | inhibition, % at 11 µM | hit rate 0.15% among 320,000; in the data active means inhibition above about 33%
CSN deneddyl inh = inhibitors of human CSN-mediated cullin deneddylation; Purified CSN, SCF-Nedd8-OG deneddylation, fluorescence polarization; inhibition, % at 12.5 µM; hit rate 0.38% among 360,000;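 active means pattern-corrected inhibition above about 35%, with an unprinted fluorescence ratio check between 0.5 and 1.5, limit read from the data, passing the limit was not always enough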;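 further: 0% = enzyme with substrate and 100% = substrate without enzyme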
Target sequence (Q92905 whole entry, looked up, one chain of several): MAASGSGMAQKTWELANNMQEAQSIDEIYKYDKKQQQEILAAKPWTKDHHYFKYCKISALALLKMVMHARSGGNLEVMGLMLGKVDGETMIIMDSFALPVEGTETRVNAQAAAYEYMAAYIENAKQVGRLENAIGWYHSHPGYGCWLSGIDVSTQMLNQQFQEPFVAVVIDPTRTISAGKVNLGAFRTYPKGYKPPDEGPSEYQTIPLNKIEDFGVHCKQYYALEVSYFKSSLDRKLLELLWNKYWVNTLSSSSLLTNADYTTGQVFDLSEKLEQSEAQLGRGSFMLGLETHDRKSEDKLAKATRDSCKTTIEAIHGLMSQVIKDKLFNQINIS
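Assay system: HEK293T-derived human Csn5 enzyme; quantity: 0.24 nM enzyme; medium: Tris/NaCl/DTT buffer, pH 7.5; also added: substrate SCFSkp2-Nedd8OG, 10 nM; doses: 12.5 µM compound; schedule: 90 min reaction at room temperature; signal: FP; read-out: % inhibition of substrate cleavage by Csn5; benchmarks: substrate-only high control, full reaction low control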
LANA-H2A inh = blocks KSHV LANA binding to histone H2A/H2B | Q9QR71 | cell-free LANA-H2A/H2B peptide, fluorescence polarization | inhibition, % (test concentration not listed) | hit rate 0.6% among 320,000 | AID 2629; in the data active means inhibition mostly above about 10%, no sharp cut-off; inactive means mostly below about 6.7%
EBNA-1 inh = blocks EBNA-1 binding to DNA. EBNA-1 DNA binding, fluorescence polarization. inhibition, % at 14.8 µM. hit rate 0.34% among 300,000. AID 1950; in the data active means inhibition above about 28%
A1 inh = inhibitors of the anti-apoptotic protein A1, read as caspase activation | MEF A1-2A-BIM cells, Caspase-Glo 3/7 luminescence, 3 h; percent of clofoctol response, vehicle zero | caspase activation, % (test concentration not listed) | hit rate 0.066% among 330,000;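 active means over half of replicate activation scores above 10%, or exactly half above 10 with the replicate mean above 10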
HNF4A DNA FP = change in binding of human HNF4 alpha to DNA; activity change, % at 10 µM; P41235; HNF4a-FITC DNA binding, fluorescence polarization, 1 h; AID 1224865; hit rate 0.3% among 360,000; in the data active means activity change above about 30%, passing the limit was not always enough
Active calls of the source: *; / = no result shown; + = active, no number; ! = a repeat was not active.

SMILES | ZTA DNA inh | CSN deneddyl inh | LANA-H2A inh | EBNA-1 inh | A1 inh | HNF4A DNA FP
Cc1noc(C)c1C(=O)N(C)C[C@@H]1OCc2ccccc2-c2c(n(C)c3ccccc23)C(=O)N([C@H](C)CO)C[C@H]1C | / | -1.0 | / | / | / | -0.6
O=C(CCn1c(=S)oc2ccccc21)Nc1cccc(F)c1 | -3.7 | 0.2 | 129.3* | 11.7 | -0.5 | 3.4
CCOC(=O)C1=C(c2ccccc2)N=c2s/c(=C\c3ccco3)c(=O)n2C1c1cccs1 (stereo not drawn) | 1.7 | 37.8* | -0.5 | 2.4 | 0.9 | -2.3
CSc1nc(N)nc2c1ncn2CC(=O)NCCCc1ccccc1 | / | -6.3 | -0.7 | / | -0.5 | 2.2
O=C(Cc1ccccc1[N+](=O)[O-])NCCCN1CCOCC1 | 0.8 | -12.4 | + | 5.8 | -0.3 | -0.8
O=C(O)CCCCCCCC(=O)O | 9.4 | 0.5 | 30.5*! | 1.8 | -1.2 | 4.0
O=C(CN1CCN(C(=O)C2CCN(C(=O)/C=C/c3ccccc3)CC2)CC1)Nc1ccccc1Cl | / | 2.3 | / | / | / | 1.8
CCOC(=O)c1sc(NC(=O)/C=C/c2c(F)cccc2Cl)nc1C | 8.3 | -3.9 | -6.6 | 0.2 | 0.5 | 34.0*
COc1ccccc1-[n+]1c(C)cc(/C=C2\Sc3ccccc3N2C)cc1C | 2.4 | 21.5 | -50.6 | 11.0 | 0.1 | 54.6*
COc1ccc(-c2c(-c3ccc(C#N)cc3)oc(=O)c3cc(OC)c(OC)cc23)cc1 | / | -1.8 | 2.2 | / | 0.6 | 1.5
O=C(CNC(=O)OCc1ccccc1)NC1CCCCCC1 | 4.7 | -3.2 | 17.3* | 9.7 | 0.5 | -5.0
Cc1ccc(OCCNC(=O)C(C)SCC(=O)Nc2ccc(F)cc2)cc1 (stereo not drawn) | / | -4.6 | 1.0 | / | 0.2 | -2.3
CCN(CC)CCCNC(=O)c1cc(-c2ccc(Cl)c(Cl)c2)on1 | -3.9 | -2.7 | 18.8* | -11.5 | 0.2 | -4.6
C[C@@H]1CN([C@@H](C)CO)C(=O)c2cc(Br)cnc2O[C@H]1CN(C)Cc1ccccc1C(=O)O | / | 1.0 | / | / | / | -5.4
C=CCn1c(SCC(=O)Nc2ccccc2C)nnc1-c1ccncc1 | 11.1 | 0.4 | -1.1 | -7.5 | 0.2 | -2.5
O=C(CCNC(=O)c1ccc(Br)cc1)NCCCN1CCOCC1 | -3.1 | -3.3 | 51.1* | / | 0.1 | 0.5
COC(=O)c1ccccc1NC1CC(=O)N(c2c(C)cccc2C)C1=O (stereo not drawn) | -2.1 | -3.6 | 95.6* | -9.2 | -0.2 | 2.8
O=C(COc1ccc(Cl)cc1Cl)NN1C(=O)/C(=C\c2ccc(Cl)cc2)SC1=S | -6.4 | 0.6 | 1.8 | -0.8 | 1.1 | -2.1
CN(CC(=O)Nc1ccc(F)cc1[N+](=O)[O-])C1CCS(=O)(=O)C1 (stereo not drawn) | / | 0.1 | 3.5 | / | 3.3 | 2.0
CCOc1ccc(C(=O)Nc2ccc(N3CCN(C)CC3)cc2)cc1Br | 3.4 | 4.5 | -4.7 | 6.6 | -0.6 | 1.6
CCOC(=O)N1CCN(C(=O)/C=C/c2ccc(C(C)(C)C)cc2)CC1 | -8.9 | -1.0 | 37.5* | 6.9 | 0.2 | 3.8
CSc1nnc(C)c(/C=C/Nc2ccc(F)cc2)n1 | 11.6 | -5.8 | 2.0 | -10.7 | -0.3 | 17.4
COc1cc(CC(=O)Nc2sccc2C(N)=O)cc(OC)c1OC | -12.3 | 17.0 | 0.8 | -5.5 | 0.7 | 33.8*
O=C(O)Cc1ccc(N2N=C(c3ccccc3)CC2=O)cc1 | / | -4.4 | / | / | / | -0.8
CN(C)c1ccc(/C=C(/NC(=O)c2ccccc2)C(=O)N2CCCC2)cc1 | -11.6 | 37.9* | 22.9 | -8.5 | 0.2 | 5.1
SMILES | ZTA DNA inh | CSN deneddyl inh | LANA-H2A inh | EBNA-1 inh | A1 inh | HNF4A DNA FP
COc1ccc(-c2nc3ccc(N4CCCC4)cc3c(=O)[nH]2)cc1OC | 0.1 | 113.2* | 2.3 | -7.9 | -0.6 | 7.0
COc1ccc(S(=O)(=O)N2CCN(C(=O)CCSc3ccccc3)CC2)cc1 | 5.8 | -0.1 | 1.1 | / | -0.6 | -0.6
CN1/C(=C\C=N\NC(=O)c2cccnc2)C(C)(C)c2ccccc21 | -12.6 | -2.2 | 2.3 | -12.4 | -1.0 | 4.0
COc1ccccc1/C=N/NC(=O)COCC(=O)N/N=C/c1ccccc1OC | 13.8 | 0.0 | -1.8 | -4.0 | 0.3 | 2.4
N#Cc1ccccc1NCc1ccccc1 | 10.6 | -4.1 | 15.0* | 12.3 | -0.6 | -2.6
CCN(c1ccccc1)S(=O)(=O)c1ccc(Cl)c(C(=O)NC2CCN(Cc3ccccc3)CC2)c1 | / | 0.6 | / | / | / | 1.7
CCOc1ccc(C(=O)NC(=S)Nc2cc(C)ccn2)cc1[N+](=O)[O-] | 0.4 | 0.2 | 98.3* | -13.1 | -0.4 | 0.1
